# From ChEMBL document CHEMBL5058577, “EUbOPEN Chemogenomics Library 2 (Multiplex)” (2022)
# Tested on: U2OS
# Test: Multiplex assay against U2OS
# Assay type: toxicity, cell-based
# Conditions: human
# Outline: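 Live cells carried four stains from seeding: Hoechst33342, BioTracker Green Microtubule Cytoskeleton Dye, MitoTracker Red and Annexin V Alexa Fluor 680. They were imaged on a CQ1 microscope at 37°C and 5% CO2 after compound addition. Using CellPathfinder machine-learning gating, cells were split into Hoechst high-intensity objects or normal cells, normal cells into healthy, pyknosed or fragmented nuclei, and pyknosed cells into mitotic or apoptotic; tubulin, mitochondrial-mass and membrane-permeability phenotypes are per cents of healthy-nucleus cells.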
# [1] = 12 h, 1 µM, compound concentration 1 uM, replicate 1
# [2] = 12 h, 1 µM, compound concentration 1 uM, replicate 2
# [3] = 12 h, 10 µM, compound concentration 10 uM, replicate 1
# [4] = 12 h, 10 µM, compound concentration 10 uM, replicate 2
# [5] = 24 h, 1 µM, compound concentration 1 uM, replicate 1
# [6] = 24 h, 1 µM, compound concentration 1 uM, replicate 2
# [7] = 24 h, 10 µM, compound concentration 10 uM, replicate 1
# [8] = 24 h, 10 µM, compound concentration 10 uM, replicate 2
# [9] = 48 h, 1 µM, compound concentration 1 uM, replicate 1
# [10] = 48 h, 1 µM, compound concentration 1 uM, replicate 2
# [11] = 48 h, 10 µM, compound concentration 10 uM, replicate 1
# [12] = 48 h, 10 µM, compound concentration 10 uM, replicate 2
structure (smiles),measurement,setting,value
Nc1nc(CC(=O)Nc2ccc(CCNC[C@H](O)c3ccccc3)cc2)cs1 [MIRABEGRON],Population Apoptotic (%),[1],86%
same,Population Fragmented Nuclei (%),[1],24%
same,Population Healthy Nuclei (%),[1],62%
same,Population Hoechst High Intensity Objects (%),[1],1%
same,Population Membrane Permeable-Phenotype (%),[1],6%
same,Population Mitochondria Different-Phenotype (%),[1],3%
same,Population Mitotic Cells (%),[1],13%
same,Population Normal (%),[1],98%
same,Population Pyknosed Nuclei (%),[1],12%
same,Population Tubulin-Different-Phenotype (%),[1],4%
same,Total Cell Count,[1],240
same,Population Apoptotic (%),[2],100%
same,Population Fragmented Nuclei (%),[2],13%
same,Population Healthy Nuclei (%),[2],74%
same,Population Hoechst High Intensity Objects (%),[2],0%
same,Population Membrane Permeable-Phenotype (%),[2],5%
same,Population Mitochondria Different-Phenotype (%),[2],2%
same,Population Mitotic Cells (%),[2],0%
same,Population Normal (%),[2],99%
same,Population Tubulin-Different-Phenotype (%),[2],5%
same,Total Cell Count,[2],107
same,Population Apoptotic (%),[3],86%
same,Population Fragmented Nuclei (%),[3],18%
same,Population Healthy Nuclei (%),[3],70%
same,Population Hoechst High Intensity Objects (%),[3],1%
same,Population Membrane Permeable-Phenotype (%),[3],6%
same,Population Mitochondria Different-Phenotype (%),[3],2%
same,Population Mitotic Cells (%),[3],13%
same,Population Normal (%),[3],98%
same,Population Pyknosed Nuclei (%),[3],11%
same,Population Tubulin-Different-Phenotype (%),[3],4%
same,Total Cell Count,[3],319
same,Population Apoptotic (%),[4],66%
same,Population Fragmented Nuclei (%),[4],21%
same,Population Healthy Nuclei (%),[4],71%
same,Population Hoechst High Intensity Objects (%),[4],0%
same,Population Membrane Permeable-Phenotype (%),[4],7%
same,Population Mitochondria Different-Phenotype (%),[4],3%
same,Population Mitotic Cells (%),[4],33%
same,Population Normal (%),[4],99%
same,Population Pyknosed Nuclei (%),[4],6%
same,Population Tubulin-Different-Phenotype (%),[4],1%
same,Total Cell Count,[4],136
same,Population Apoptotic (%),[5],82%
same,Population Fragmented Nuclei (%),[5],21%
same,Population Healthy Nuclei (%),[5],70%
same,Population Hoechst High Intensity Objects (%),[5],2%
same,Population Membrane Permeable-Phenotype (%),[5],4%
same,Population Mitochondria Different-Phenotype (%),[5],2%
same,Population Mitotic Cells (%),[5],17%
same,Population Normal (%),[5],97%
same,Population Pyknosed Nuclei (%),[5],8%
same,Population Tubulin-Different-Phenotype (%),[5],3%
same,Total Cell Count,[5],289
same,Population Apoptotic (%),[6],58%
same,Population Fragmented Nuclei (%),[6],11%
same,Population Healthy Nuclei (%),[6],79%
same,Population Hoechst High Intensity Objects (%),[6],0%
same,Population Membrane Permeable-Phenotype (%),[6],9%
same,Population Mitochondria Different-Phenotype (%),[6],3%
same,Population Mitotic Cells (%),[6],41%
same,Population Normal (%),[6],99%
same,Population Pyknosed Nuclei (%),[6],9%
same,Population Tubulin-Different-Phenotype (%),[6],7%
same,Total Cell Count,[6],125
same,Population Apoptotic (%),[7],86%
same,Population Fragmented Nuclei (%),[7],17%
same,Population Healthy Nuclei (%),[7],75%
same,Population Hoechst High Intensity Objects (%),[7],1%
same,Population Membrane Permeable-Phenotype (%),[7],5%
same,Population Mitochondria Different-Phenotype (%),[7],3%
same,Population Mitotic Cells (%),[7],13%
same,Population Normal (%),[7],98%
same,Population Pyknosed Nuclei (%),[7],7%
same,Population Tubulin-Different-Phenotype (%),[7],3%
same,Total Cell Count,[7],405
same,Population Apoptotic (%),[8],76%
same,Population Fragmented Nuclei (%),[8],20%
same,Population Healthy Nuclei (%),[8],71%
same,Population Membrane Permeable-Phenotype (%),[8],9%
same,Population Mitochondria Different-Phenotype (%),[8],5%
same,Population Mitotic Cells (%),[8],23%
same,Population Tubulin-Different-Phenotype (%),[8],4%
same,Total Cell Count,[8],167
same,Population Apoptotic (%),[9],84%
same,Population Fragmented Nuclei (%),[9],17%
same,Population Healthy Nuclei (%),[9],72%
same,Population Hoechst High Intensity Objects (%),[9],2%
same,Population Membrane Permeable-Phenotype (%),[9],4%
same,Population Mitochondria Different-Phenotype (%),[9],3%
same,Population Mitotic Cells (%),[9],15%
same,Population Normal (%),[9],97%
same,Population Pyknosed Nuclei (%),[9],9%
same,Population Tubulin-Different-Phenotype (%),[9],3%
same,Total Cell Count,[9],394
same,Population Apoptotic (%),[10],78%
same,Population Fragmented Nuclei (%),[10],12%
same,Population Healthy Nuclei (%),[10],74%
same,Population Membrane Permeable-Phenotype (%),[10],8%
same,Population Mitotic Cells (%),[10],21%
same,Population Pyknosed Nuclei (%),[10],13%
same,Population Tubulin-Different-Phenotype (%),[10],7%
same,Total Cell Count,[10],179
same,Population Apoptotic (%),[11],87%
same,Population Fragmented Nuclei (%),[11],14%
same,Population Healthy Nuclei (%),[11],74%
same,Population Hoechst High Intensity Objects (%),[11],2%
same,Population Membrane Permeable-Phenotype (%),[11],5%
same,Population Mitochondria Different-Phenotype (%),[11],2%
same,Population Mitotic Cells (%),[11],12%
same,Population Normal (%),[11],97%
same,Population Pyknosed Nuclei (%),[11],10%
same,Population Tubulin-Different-Phenotype (%),[11],2%
same,Total Cell Count,[11],534
same,Population Apoptotic (%),[12],70%
same,Population Healthy Nuclei (%),[12],78%
same,Population Membrane Permeable-Phenotype (%),[12],3%
same,Population Mitochondria Different-Phenotype (%),[12],3%
same,Population Mitotic Cells (%),[12],29%
same,Population Pyknosed Nuclei (%),[12],7%
same,Population Tubulin-Different-Phenotype (%),[12],1%
same,Total Cell Count,[12],232
